Laboratory results from ChEMBL document CHEMBL1240421, “Synthesis and evaluation of graveoline and graveolinine derivatives with potent anti-angiogenesis activities” (Eur J Med Chem, 2010).
Activity calls are given as the source filed them. No cut-off for these calls is given here.

Experiments:
[1] = Cytotoxicity against human GLC82 cells after 48 hrs by MTT assay; type: functional, cell-based; settings: GLC82, 48 h
Summary of the method: (§1)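 Cells seeded at 5000 per well, exposed to a range of concentrations. MTT step, then 4 h further incubation. Formazan dissolved in DMSO, OD read at 490 nm. Triplicate wells; IC50 taken from curves of mean OD versus concentration.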

HUVEC [2] = experiment: Cytotoxicity against HUVEC cells after 48 hrs by MTT assay; type: cell-based; settings: Homo sapiens; summary of the method: as §1
HUVEC [3] = experiment: Inhibition of HUVEC cell adhesion to collagen at 30 uM after 3 hrs
NCI-H460 = experiment: Cytotoxicity against human NCI-H460 cells after 48 hrs by MTT assay; type: functional, cell-based; settings: NCI-H460, 48 h; summary of the method: as §1
HUVEC [4] = experiment: Inhibition of HUVEC cell adhesion to collagen at 15 uM; settings: Homo sapiens
Gallus gallus = species: Gallus gallus; experiment: Antiangiogenic activity in fertilized chicken eggs at 30 ug/10 uL after 48 hrs by CAM assay; type: functional; settings: Egg
Summary of the method: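 Test agent applied to the chick CAM at 30 µg/10 µL, 10 eggs per treatment; 0.9% NaCl as negative control, thalidomide as positive control. After 48 h, CAMs fixed in 4% paraformaldehyde, vessels counted in three random microscope fields around the filter disc.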

HUVEC [5] = experiment: Inhibition of HUVEC cell adhesion to collagen at 15 uM after 3 hrs; type: functional; settings: Homo sapiens
Summary of the method: (§2)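 Wells coated overnight at room temperature with rat tail tendon type I collagen in PBS, blocked with 0.2% BSA for 2 h at 37 °C. HUVEC resuspended in DMEM and added at 10⁴ cells/ml with compound, incubated 1 or 3 h at 37 °C. After washing, attached cells stained with 0.2% crystal violet and solubilized in 2% SDS; OD at 570 nm. Triplicate wells, three independent experiments.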

HUVEC [6] = experiment: Inhibition of HUVEC cell adhesion to collagen at 15 uM after 1 hr; type: functional, cell-based; settings: Homo sapiens; summary of the method: as §2
HUVEC [7] = experiment: Inhibition of migration of HUVEC cellss at 15 to 30 uM; type: functional, Homo sapiens
Summary of the method: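 Scratch-wound assay: HUVEC plated at 20 000 cells per well, monolayer scraped with a rubber policeman, then incubated 24 h with or without compound. Two random pictures per wound; migration area measured. Triplicate measurements, at least three experiments.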

HUVEC [8] = experiment: Inhibition of HUVEC cell adhesion to collagen at 30 uM after 1 hr; type: functional; settings: Homo sapiens; summary of the method: as §2

Compound | IC50 [1] [µM] | IC50 (HUVEC [2]) [µM] | inhibition (INH) (HUVEC [3]) [%] | IC50 (NCI-H460) [µM] | inhibition at 15 µM (HUVEC [4]) [%] | Activity (Gallus gallus) | inhibition at 15 µM (HUVEC [5]) [%] | IC50 (HUVEC [6]) [µM] | inhibition (INH) (HUVEC [7]) [%] | inhibition at 30 µM (HUVEC [8]) [%]
COc1cc(-c2ccc(COC(=O)c3cccs3)cc2)nc2ccccc12 | > 100 | > 100 | 27.4 | > 100 | 37.4 |  |  |  |  | 
Cc1ccc(-c2cc(NCCCO)c3ccccc3n2)cc1 | 60.3 | 63.5 | 33.8 | 48.1 | 44.2 | Active |  |  |  | 
COc1ccc(-c2cc(NCCCO)c3ccccc3n2)cc1 | 40.9 | 47.6 | 56.4 | 24 | 45.3 |  |  |  |  | 
c1ccc2c(NCCCN3CCOCC3)cc(-c3ccc(CNCCCN4CCOCC4)cc3)nc2c1 | 34.4 | 56.5 |  | 42.3 |  |  | 46.2 | > 100 | 49.2 | 15.8
Cc1ccc(-c2cc(NCCO)c3ccccc3n2)cc1 | 61.1 | 73.7 | 40 | 53.7 | 38.3 | Active |  |  |  | 
Cc1ccc(-c2cc(Cl)c3ccccc3n2)cc1 | > 100 | > 100 | 35.2 | > 100 | 39 |  |  |  |  | 
Cc1ccc(-c2cc(=O)c3ccccc3n2C)cc1 | > 100 | > 100 | 8.1 | > 100 | 30.3 |  |  |  |  | 
COc1ccc(Nc2cc(-c3ccc(C)cc3)nc3ccccc23)cc1 | 34.2 | 14.3 | 48.1 | 24.2 | 42.4 | Active |  |  |  | 
COc1cc(-c2ccc(C)cc2)nc2ccccc12 | > 100 | > 100 | 20.3 | > 100 | 35.4 |  |  |  |  | 
Cc1ccc(-c2cc(NCCCN3CCOCC3)c3ccccc3n2)cc1 | 49.5 | 45.2 | 49.2 | 11.5 | 47.2 | Active |  |  |  | 
Cc1ccc(-c2cc(NCCN(C)C)c3ccccc3n2)cc1 | 20.6 | 30.3 | 48.2 | 6.1 | 52.2 | Active |  |  |  | 
CN(C)CCCNCc1ccc(-c2cc(=O)c3ccccc3n2C)cc1 | > 100 | 99.7 | 42 | > 100 | 31.9 |  |  |  |  | 
COc1ccc(-c2cc(NCCO)c3ccccc3n2)cc1 | 56.2 | 74.1 | 54.9 | 38.3 | 54.1 |  |  |  |  | 
COc1cc(-c2ccc(CO)cc2)nc2ccccc12 | > 100 | > 100 | 19.4 | > 100 | 27.5 |  |  |  |  | 
COc1ccc(-c2cc(Cl)c3ccccc3n2)cc1 | > 100 | > 100 | 48.2 | > 100 | 52.6 |  |  |  |  | 
Clc1cc(-c2ccc(CNCCCN3CCOCC3)cc2)nc2ccccc12 | 30.6 | 22.4 | 72.3 | 21.1 | 67.8 |  |  |  |  | 
